Test results reported in ChEMBL document CHEMBL3400023, “Synthesis and evaluation of novel amide amino-β-lactam derivatives as cholesterol absorption inhibitors” (Bioorg Med Chem, 2015).

Assays:
[1] = Cytotoxicity against MDCK2 cells expressing human NPC1L1 dosed with micelles after 1 hr; set-up: species or system Canis lupus familiaris; conditions: dog, mdck-ii
Summary of the method: (§1)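 MDCKII cells (wild type or stably expressing hNPC1L1, G418-maintained) seeded at 2 × 10^5 cells/mL 24 h ahead in DMEM/10% FCS. Cells exposed for 1 h, then viability read by MTT assay.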

[2] = Cytotoxicity against MDCK2 cells dosed with micelles after 1 hr; set-up: species or system Canis lupus familiaris; conditions: dog, mdck-ii; summary of the method: as §1
[3] = target: T1, NPC1-like intracellular cholesterol transporter 1 (Homo sapiens) (UniProt Q9UHC9); assay: Inhibition of human NPC1L1 transfected in MDCK2 cells assessed as [3H]cholesterol uptake at 60 uM after 1 hr by liquid scintillation counting analysis; format: cell-based; conditions: MDCK-II
T1 sequence (whole entry): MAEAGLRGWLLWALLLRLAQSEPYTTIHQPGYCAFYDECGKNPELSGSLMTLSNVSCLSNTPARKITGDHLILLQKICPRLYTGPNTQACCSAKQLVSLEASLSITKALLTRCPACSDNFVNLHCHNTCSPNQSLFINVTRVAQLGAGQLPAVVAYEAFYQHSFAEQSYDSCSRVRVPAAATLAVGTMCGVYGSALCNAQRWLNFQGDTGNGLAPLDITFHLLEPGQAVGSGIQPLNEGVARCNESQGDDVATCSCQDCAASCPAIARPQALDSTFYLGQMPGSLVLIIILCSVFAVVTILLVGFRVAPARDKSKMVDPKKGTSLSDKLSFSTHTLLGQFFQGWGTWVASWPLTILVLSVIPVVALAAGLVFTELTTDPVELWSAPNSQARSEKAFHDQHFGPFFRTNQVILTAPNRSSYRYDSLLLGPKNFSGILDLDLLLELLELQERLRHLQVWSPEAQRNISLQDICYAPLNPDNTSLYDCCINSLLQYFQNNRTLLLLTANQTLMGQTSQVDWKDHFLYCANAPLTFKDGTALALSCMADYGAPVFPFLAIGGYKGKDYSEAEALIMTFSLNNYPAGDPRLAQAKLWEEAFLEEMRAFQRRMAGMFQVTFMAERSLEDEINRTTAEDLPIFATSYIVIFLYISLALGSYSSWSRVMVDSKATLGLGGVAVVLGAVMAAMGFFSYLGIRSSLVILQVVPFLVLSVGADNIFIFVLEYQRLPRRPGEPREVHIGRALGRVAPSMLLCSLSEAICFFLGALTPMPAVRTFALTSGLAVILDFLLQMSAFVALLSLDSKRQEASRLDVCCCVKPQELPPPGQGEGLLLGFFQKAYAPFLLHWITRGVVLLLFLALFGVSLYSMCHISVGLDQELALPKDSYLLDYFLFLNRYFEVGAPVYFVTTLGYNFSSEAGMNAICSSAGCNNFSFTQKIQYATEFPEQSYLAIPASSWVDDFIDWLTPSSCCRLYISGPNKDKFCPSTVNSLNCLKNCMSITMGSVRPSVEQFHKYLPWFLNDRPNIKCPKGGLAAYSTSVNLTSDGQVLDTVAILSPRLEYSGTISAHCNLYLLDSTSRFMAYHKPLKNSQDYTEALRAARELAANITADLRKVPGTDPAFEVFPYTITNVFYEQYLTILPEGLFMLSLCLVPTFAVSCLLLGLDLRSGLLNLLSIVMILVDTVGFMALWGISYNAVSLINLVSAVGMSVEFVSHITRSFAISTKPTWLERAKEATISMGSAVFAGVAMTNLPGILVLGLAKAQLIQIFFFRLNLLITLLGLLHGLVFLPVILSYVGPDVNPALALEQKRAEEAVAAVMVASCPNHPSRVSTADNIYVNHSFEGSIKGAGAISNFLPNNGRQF
Summary of the method: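 hNPC1L1/MDCKII cells were seeded in DMEM with 5% LPDS 24 h before treatment, then PBS-washed. Cells were exposed for 1 h to micellar medium carrying [3H]cholesterol (0.18 μCi/mL) plus compound (0–200 μM). They were washed with ice-cold 0.2% fatty acid-free BSA and lysed, and lysate counted by scintillation. Counts were normalised to protein (CPM/mg) and expressed as % inhibition versus untreated cells. Duplicates, three independent experiments.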

| Structure (SMILES) | Activity [1] | Activity [2] | inhibition [3] [%] |
| --- | --- | --- | --- |
| O=C(Cc1ccc(F)cc1)N[C@H]1C(=O)N(c2ccc(F)cc2)[C@@H]1c1ccc(O)cc1 | Non-toxic | Non-toxic |  |
| O=C(/C=C/c1ccccc1)N[C@H]1C(=O)N(c2ccc(F)cc2)[C@@H]1c1ccc(O)cc1 | Non-toxic | Non-toxic |  |
| O=C(/C=C/c1ccc(F)cc1)N[C@H]1C(=O)N(c2ccc(F)cc2)[C@@H]1c1ccc(O)cc1 | Non-toxic | Non-toxic |  |
| O=C(N[C@H]1C(=O)N(c2ccc(F)cc2)[C@@H]1c1ccc(O)cc1)c1ccc(F)cc1 | Non-toxic | Non-toxic | 60 |
| O=C(Cc1ccccc1)N[C@H]1C(=O)N(c2ccc(F)cc2)[C@@H]1c1ccc(O)cc1 | Non-toxic | Non-toxic |  |
| O=C1[C@H](CC[C@H](O)c2ccc(F)cc2)[C@@H](c2ccc(O)cc2)N1c1ccc(F)cc1 [EZETIMIBE] | Non-toxic | Non-toxic | 40 |
| O=C(N[C@H]1C(=O)N(c2ccc(F)cc2)[C@@H]1c1ccc(O)cc1)c1ccccc1 | Non-toxic | Non-toxic | 60 |
